The values below come from ChEMBL document CHEMBL5365430, “Structure-Activity Relationship of Truncated 2,8-Disubstituted-Adenosine Derivatives as Dual A2A/A3 Adenosine Receptor Antagonists and Their Cancer Immunotherapeutic Activity” (J Med Chem, 2023).

The structures appear in SMILES notation. Activity calls are given as the source filed them. The rule behind the calls is not given here.

The nature of series [1]: Oral bioavailability in CrljOri:CD1 mouse at 10 mg/kg measured for 24 hrs by LC-MS/MS analysis. Type of series: ADME, organism-based. As to conditions: in vivo. An outline of the steps: (§1)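 Male CrljOri:CD1 mice, 7 weeks old (about 31.4 g), given single i.v. 2 mg/5 mL/kg or oral 10 mg/10 mL/kg dose in 5% DMSO/40% PEG 400/55% DW, cross-over design (n = 3). Retro-orbital blood taken 5 min (i.v. only) to 24 h into heparinized tubes. Plasma separated at 4 °C, stored at -15 °C, analysed by LC-MS/MS.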

Series [2] can be described thus: Synergistic antitumor activity against mouse 4T1-Luc cells implanted in BALB/c mouse assessed as tumor growth inhibition at 10 mg/kg, ip administered thrice a week for 21 days in presence of anti-mouse PD-L1 relative to control. Type of series: functional. The conditions noted are these: 504 h, read-out: TGI, time 21 day. An outline of the steps: (§2)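 Mice received 4T1-Luc cells subcutaneously in flank (1 × 10^6 cells, 50:50 PBS/Matrigel), tumors grown 7 days to about 50 mm³, then randomized (n = 5). Vehicle (DMSO/cremophor/normal saline 5:5:90), 10 mg/kg test drug, anti-mouse PD-L1 10 mg/kg, or both given i.p. thrice weekly for 21 days. Tumor volume by caliper (3.14 × L × W × H/6), tumors excised and weighed; toxicity judged by body weight loss.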

Series [3] can be described thus: Toxicity in BALB/c mouse implanted with mouse 4T1-Luc cells assessed as body weight loss at 10 mg/kg, ip administered thrice a week for 21 days in presence of anti-mouse PD-L1. In kind it is organism-based. The conditions noted are these: in vivo, 504 h, time 21 day. An outline of the steps: as §2
The nature of series [4]: Tmax in CrljOri:CD1 mouse at 2 mg/kg, iv measured for 24 hrs by LC-MS/MS analysis. In kind it is ADME, organism-based. As to conditions: in vivo. An outline of the steps:
as §1

The nature of series [5]: Toxicity in BALB/c mouse implanted with mouse 4T1-Luc cells assessed as adverse effects at 10 mg/kg, ip administered thrice a week for 21 days in presence of anti-mouse PD-L1. Type of series: organism-based. The conditions noted are these: in vivo, 504 h, time 21 day. Summed up:
as §2

Series [6] is described as follows: Antitumor activity against mouse 4T1-Luc cells implanted in BALB/c mouse assessed as tumor growth inhibition at 10 mg/kg, ip administered thrice a week for 21 days relative to control. In kind it is functional. The conditions noted are these: 504 h, time 21 day, read-out: TGI. Summed up:
as §2

For a further series, the system named is 4T1-Luc. Put plainly: Synergistic antitumor activity against mouse 4T1-Luc cells implanted in BALB/c mouse assessed as reduction in tumor growth at 10 mg/kg, ip administered thrice a week for 21 days in presence of anti-mouse PD-L1 by IVIS imaging analysis. In kind it is functional, organism-based. The conditions noted are these: time 21.0 day. Summed up: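 On final day of the 4T1-Luc i.p. dosing study (n = 5 per group, thrice weekly for 21 days), anesthetized mice were imaged by IVIS 15 min after D-luciferin (150 mg/kg in PBS). Average tumor signal intensity was quantified.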

Series [7] in a line: Toxicity in BALB/c mouse implanted with mouse 4T1-Luc cells assessed as adverse effects at 10 mg/kg, ip administered thrice a week for 21 days. Type of series: organism-based. The conditions noted are these: in vivo, 504 h, time 21 day. An outline of the steps:
as §2

The nature of series [8]: Tmax in CrljOri:CD1 mouse at 10 mg/kg, po measured for 24 hrs by LC-MS/MS analysis. In kind it is ADME, organism-based. As to conditions: in vivo. An outline of the steps:
as §1

Series [9] can be described thus: Cmax in CrljOri:CD1 mouse at 10 mg/kg, po measured for 24 hrs by LC-MS/MS analysis. Type of series: ADME, organism-based. The conditions noted are these: in vivo. Details: time 24 hrs, dose 10 mg/kg, route po. Summed up: as §1
Series [10] is described as follows: Cmax in CrljOri:CD1 mouse at 2 mg/kg, iv measured for 24 hrs by LC-MS/MS analysis. Type of series: ADME, organism-based. Details: time 24 hrs, dose 2 mg/kg, route iv. As to conditions: in vivo. Summed up: as §1
Series [11] in a line: Clearance in CrljOri:CD1 mouse at 2 mg/kg, iv measured for 24 hrs by LC-MS/MS analysis. Type of series: ADME, organism-based. As to conditions: in vivo. An outline of the steps: as §1
Series [12] is described as follows: AUC (0 to t) in CrljOri:CD1 mouse at 2 mg/kg, iv measured for 24 hrs by LC-MS/MS analysis. On the set-up: dose 2 mg/kg, time 24 hrs, route iv. As to conditions: in vivo. In kind it is ADME, organism-based. Summed up: as §1
A short description of series [13]: Half life in CrljOri:CD1 mouse at 2 mg/kg, iv measured for 24 hrs by LC-MS/MS analysis. In kind it is ADME, organism-based. As to conditions: in vivo. An outline of the steps: as §1
Series [14] is described as follows: Half life in CrljOri:CD1 mouse at 10 mg/kg, po measured for 24 hrs by LC-MS/MS analysis. In kind it is ADME, organism-based. The conditions noted are these: in vivo. Summed up:
as §1

Series [15] can be described thus: AUC (0 to t) in CrljOri:CD1 mouse at 10 mg/kg, po measured for 24 hrs by LC-MS/MS analysis. In kind it is ADME, organism-based. On the set-up: time 24 hrs, dose 10 mg/kg, route po. The conditions noted are these: in vivo. An outline of the steps: as §1
Series [16] can be described thus: Toxicity in BALB/c mouse implanted with mouse 4T1-Luc cells assessed as body weight loss at 10 mg/kg, ip administered thrice a week for 21 days. Type of series: organism-based. As to conditions: in vivo, 504 h, time 21 day. Summed up: as §2
In series [17] the target is Voltage-gated inwardly rectifying potassium channel KCNH2 (Homo sapiens, UniProt Q12809). Put plainly: Inhibition of hERG expressed in CHO cells at 1 to 10 uM incubated for 300 secs by patch-clamp method. In kind it is toxicity, cell-based. As to conditions: 5 min, dose 1-10 µM, time 300 sec. In general terms: hERG is a cardiac potassium channel; its block is linked to QT prolongation.

Series [18] can be described thus: Volume of distribution at steady state in CrljOri:CD1 mouse at 2 mg/kg, iv measured for 24 hrs by LC-MS/MS analysis. Type of series: ADME, organism-based. As to conditions: in vivo. An outline of the steps:
as §1

Sequence of Voltage-gated inwardly rectifying potassium channel KCNH2 (Q12809 whole entry): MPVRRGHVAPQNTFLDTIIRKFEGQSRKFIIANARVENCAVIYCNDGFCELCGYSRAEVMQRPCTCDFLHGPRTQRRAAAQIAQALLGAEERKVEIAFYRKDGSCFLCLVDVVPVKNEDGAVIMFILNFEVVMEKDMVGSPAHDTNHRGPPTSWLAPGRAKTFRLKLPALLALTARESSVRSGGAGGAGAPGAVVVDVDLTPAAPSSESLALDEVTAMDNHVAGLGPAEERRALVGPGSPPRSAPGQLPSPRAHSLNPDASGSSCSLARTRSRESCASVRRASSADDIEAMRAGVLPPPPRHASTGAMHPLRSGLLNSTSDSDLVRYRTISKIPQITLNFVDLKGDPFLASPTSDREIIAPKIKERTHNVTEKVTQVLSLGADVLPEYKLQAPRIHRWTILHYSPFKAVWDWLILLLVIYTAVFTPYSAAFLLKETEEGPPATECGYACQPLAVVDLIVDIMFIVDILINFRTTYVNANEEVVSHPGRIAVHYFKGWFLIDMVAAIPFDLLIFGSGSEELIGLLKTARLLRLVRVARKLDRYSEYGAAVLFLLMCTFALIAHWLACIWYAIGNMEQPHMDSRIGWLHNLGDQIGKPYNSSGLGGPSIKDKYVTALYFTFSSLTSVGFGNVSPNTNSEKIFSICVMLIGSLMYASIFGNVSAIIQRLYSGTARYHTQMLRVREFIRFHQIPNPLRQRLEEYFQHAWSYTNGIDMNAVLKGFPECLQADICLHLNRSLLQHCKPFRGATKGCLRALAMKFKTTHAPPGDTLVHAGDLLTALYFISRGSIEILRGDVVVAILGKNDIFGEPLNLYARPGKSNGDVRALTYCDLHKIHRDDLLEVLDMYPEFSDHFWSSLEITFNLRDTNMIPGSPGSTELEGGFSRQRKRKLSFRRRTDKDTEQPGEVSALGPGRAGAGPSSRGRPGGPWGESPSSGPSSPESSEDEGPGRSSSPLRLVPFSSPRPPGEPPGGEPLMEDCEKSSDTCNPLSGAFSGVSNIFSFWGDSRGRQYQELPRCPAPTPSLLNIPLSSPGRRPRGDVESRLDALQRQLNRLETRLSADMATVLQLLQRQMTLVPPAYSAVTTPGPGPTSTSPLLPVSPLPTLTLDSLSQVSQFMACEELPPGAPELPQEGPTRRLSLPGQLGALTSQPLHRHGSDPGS

As usually defined, the Tmax is the time from dosing to the highest level. For orientation: Cmax means the peak of the concentration-time curve. A word on the clearance: it is the rate of elimination divided by the concentration. What is called Vdss is the apparent volume that relates the amount in the body to the concentration in plasma or blood. Lower therefore signals little distribution into tissue. As to `CCCCC#Cc1nc(N)c2nc(-c3cccs3)n([C@@H]3OC[C@@H](O)[C@H]3O)c2n1`, the F in series [1] was found to be 22.81%. Also, the inhibition in vivo at 10 mg/kg in series [2] is 77%; in series [6] it was 15%. In addition, the Activity result in series [3], in series [5], in series [7] and in [16] was “Non-Toxic” throughout. The Tmax in series [4] turned out to be 4.8 min; in [8] it was 15 min. In addition, in the series on 4T1-Luc, the outcome was Active. Besides, the Cmax in [9] came to 1241.79 ng/mL; in [10], 1984.94 ng/mL. For the same compound, the clearance in series [11] turned out to be 60.5 mL/min/kg. For the same compound, the values for the AUCt in series [12] and in series [15] were 550.95 ng·h/mL and 626.55 ng·h/mL, respectively. The t1/2 came to 9.6 min in series [13] and 119 min in series [14]. Further, the “inhibition (INH)” value in series [17] is reported as “Not Active”. In [18], this compound registered a distribution volume (Vdss) of 0.69 L/kg.
